Measurements as given in ChEMBL document CHEMBL3621116, “Benzimidazole Derivatives as Potent JAK1-Selective Inhibitors” (J Med Chem, 2015).
pIC50: −log10 of the molar value. Active and inactive are the calls of the source. The rule behind the calls is not given here.

Tests used:
[1] = species on record: Homo sapiens; test: Selectivity ratio of IC50 for JAK2 (unknown origin) to IC50 for JAK1 (unknown origin) by cell based assay
[2] = species on record: Homo sapiens; test: Selectivity ratio of IC50 for JAK3 (unknown origin) using 16 uM of ATP and Tyr6 peptide to IC50 for JAK1 (unknown origin) using 87 uM of ATP and Tyr6 peptide
How it was run: (§1)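 JAK1 selectivity taken as IC50 against JAK2 or JAK3 divided by IC50 against JAK1. […] IC50s are means ± SD of three independent experiments.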

[3] = species on record: Homo sapiens; test: Selectivity ratio of IC50 for JAK2 (unknown origin) using 35 uM of ATP and Tyr6 peptide to IC50 for JAK1 (unknown origin) using 87 uM of ATP and Tyr6 peptide; how it was run: as §1
[4] = molecular target: T1, Tyrosine-protein kinase JAK3 (Homo sapiens, UniProt P52333); test: Inhibition of JAK3 (unknown origin) using 16 uM of ATP and Tyr6 peptide by Z'-LYTE kinase assay
T1 sequence (P52333 whole entry): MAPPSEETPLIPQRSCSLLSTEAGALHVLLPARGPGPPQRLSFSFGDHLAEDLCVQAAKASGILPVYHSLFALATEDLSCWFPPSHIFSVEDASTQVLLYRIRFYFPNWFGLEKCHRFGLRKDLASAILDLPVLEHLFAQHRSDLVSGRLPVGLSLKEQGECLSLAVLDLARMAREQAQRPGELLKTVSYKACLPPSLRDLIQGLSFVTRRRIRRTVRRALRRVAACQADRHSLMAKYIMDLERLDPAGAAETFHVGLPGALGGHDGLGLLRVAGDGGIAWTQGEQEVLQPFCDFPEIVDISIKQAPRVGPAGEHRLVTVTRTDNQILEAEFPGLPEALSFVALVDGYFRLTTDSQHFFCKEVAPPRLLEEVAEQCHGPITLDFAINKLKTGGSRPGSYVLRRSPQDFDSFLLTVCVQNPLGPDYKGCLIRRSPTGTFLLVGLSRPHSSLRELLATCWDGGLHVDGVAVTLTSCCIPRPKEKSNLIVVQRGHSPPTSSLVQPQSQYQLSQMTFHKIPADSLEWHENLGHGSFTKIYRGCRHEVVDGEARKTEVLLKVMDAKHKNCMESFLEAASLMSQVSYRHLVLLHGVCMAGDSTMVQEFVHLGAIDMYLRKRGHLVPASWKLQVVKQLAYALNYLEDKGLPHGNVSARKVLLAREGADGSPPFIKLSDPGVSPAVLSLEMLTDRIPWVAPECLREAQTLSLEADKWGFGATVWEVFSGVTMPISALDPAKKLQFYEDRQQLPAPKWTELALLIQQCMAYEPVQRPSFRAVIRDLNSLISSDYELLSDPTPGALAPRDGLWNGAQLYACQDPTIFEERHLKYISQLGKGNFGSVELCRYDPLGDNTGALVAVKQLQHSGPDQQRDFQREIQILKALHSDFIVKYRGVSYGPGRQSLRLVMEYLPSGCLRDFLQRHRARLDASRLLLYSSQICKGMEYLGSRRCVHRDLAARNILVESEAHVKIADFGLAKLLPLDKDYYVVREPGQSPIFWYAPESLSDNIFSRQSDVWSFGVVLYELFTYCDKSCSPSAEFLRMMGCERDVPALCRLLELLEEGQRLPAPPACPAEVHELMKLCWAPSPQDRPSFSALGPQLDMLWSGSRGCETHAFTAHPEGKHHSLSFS

[5] = molecular target: T2, Tyrosine-protein kinase JAK1 (Homo sapiens, UniProt P23458); test: Inhibition of JAK1 (unknown origin) using 87 uM of ATP and Tyr6 peptide by Z'-LYTE kinase assay
T2 sequence (P23458 whole entry): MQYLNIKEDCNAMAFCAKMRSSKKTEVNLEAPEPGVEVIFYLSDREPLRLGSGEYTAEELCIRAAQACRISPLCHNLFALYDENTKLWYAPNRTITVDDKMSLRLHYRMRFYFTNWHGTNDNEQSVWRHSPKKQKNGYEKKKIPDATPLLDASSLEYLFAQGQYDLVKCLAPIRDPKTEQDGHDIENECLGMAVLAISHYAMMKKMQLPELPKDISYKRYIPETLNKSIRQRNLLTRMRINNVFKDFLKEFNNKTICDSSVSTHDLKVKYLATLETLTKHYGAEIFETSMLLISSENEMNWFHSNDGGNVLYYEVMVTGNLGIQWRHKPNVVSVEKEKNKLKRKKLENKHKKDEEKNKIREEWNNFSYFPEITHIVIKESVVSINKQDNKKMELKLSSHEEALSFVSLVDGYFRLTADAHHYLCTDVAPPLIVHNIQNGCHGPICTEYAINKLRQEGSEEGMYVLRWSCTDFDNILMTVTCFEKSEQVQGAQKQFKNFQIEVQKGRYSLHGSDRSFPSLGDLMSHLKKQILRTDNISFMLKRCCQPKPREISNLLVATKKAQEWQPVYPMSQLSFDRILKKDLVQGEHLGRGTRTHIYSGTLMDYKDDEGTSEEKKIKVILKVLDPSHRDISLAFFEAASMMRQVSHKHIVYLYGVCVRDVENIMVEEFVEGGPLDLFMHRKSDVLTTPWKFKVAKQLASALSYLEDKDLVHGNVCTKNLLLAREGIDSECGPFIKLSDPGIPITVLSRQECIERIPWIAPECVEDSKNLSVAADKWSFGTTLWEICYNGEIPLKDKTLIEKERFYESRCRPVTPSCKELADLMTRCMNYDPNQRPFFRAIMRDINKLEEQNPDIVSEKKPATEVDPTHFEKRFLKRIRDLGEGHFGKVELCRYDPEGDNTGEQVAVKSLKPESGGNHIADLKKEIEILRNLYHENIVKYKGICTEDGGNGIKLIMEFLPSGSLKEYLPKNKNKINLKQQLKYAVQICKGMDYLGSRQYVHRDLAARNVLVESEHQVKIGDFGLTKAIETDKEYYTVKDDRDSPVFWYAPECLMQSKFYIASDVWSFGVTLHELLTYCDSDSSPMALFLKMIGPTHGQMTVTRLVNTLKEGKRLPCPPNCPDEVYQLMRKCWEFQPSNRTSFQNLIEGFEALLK

[6] = molecular target: T3, Non-receptor tyrosine-protein kinase TYK2 (Homo sapiens, UniProt P29597); test: Inhibition of Tyk2 (unknown origin) using 25 uM of ATP and Tyr3 peptide by Z'-LYTE kinase assay
T3 sequence (P29597 whole entry): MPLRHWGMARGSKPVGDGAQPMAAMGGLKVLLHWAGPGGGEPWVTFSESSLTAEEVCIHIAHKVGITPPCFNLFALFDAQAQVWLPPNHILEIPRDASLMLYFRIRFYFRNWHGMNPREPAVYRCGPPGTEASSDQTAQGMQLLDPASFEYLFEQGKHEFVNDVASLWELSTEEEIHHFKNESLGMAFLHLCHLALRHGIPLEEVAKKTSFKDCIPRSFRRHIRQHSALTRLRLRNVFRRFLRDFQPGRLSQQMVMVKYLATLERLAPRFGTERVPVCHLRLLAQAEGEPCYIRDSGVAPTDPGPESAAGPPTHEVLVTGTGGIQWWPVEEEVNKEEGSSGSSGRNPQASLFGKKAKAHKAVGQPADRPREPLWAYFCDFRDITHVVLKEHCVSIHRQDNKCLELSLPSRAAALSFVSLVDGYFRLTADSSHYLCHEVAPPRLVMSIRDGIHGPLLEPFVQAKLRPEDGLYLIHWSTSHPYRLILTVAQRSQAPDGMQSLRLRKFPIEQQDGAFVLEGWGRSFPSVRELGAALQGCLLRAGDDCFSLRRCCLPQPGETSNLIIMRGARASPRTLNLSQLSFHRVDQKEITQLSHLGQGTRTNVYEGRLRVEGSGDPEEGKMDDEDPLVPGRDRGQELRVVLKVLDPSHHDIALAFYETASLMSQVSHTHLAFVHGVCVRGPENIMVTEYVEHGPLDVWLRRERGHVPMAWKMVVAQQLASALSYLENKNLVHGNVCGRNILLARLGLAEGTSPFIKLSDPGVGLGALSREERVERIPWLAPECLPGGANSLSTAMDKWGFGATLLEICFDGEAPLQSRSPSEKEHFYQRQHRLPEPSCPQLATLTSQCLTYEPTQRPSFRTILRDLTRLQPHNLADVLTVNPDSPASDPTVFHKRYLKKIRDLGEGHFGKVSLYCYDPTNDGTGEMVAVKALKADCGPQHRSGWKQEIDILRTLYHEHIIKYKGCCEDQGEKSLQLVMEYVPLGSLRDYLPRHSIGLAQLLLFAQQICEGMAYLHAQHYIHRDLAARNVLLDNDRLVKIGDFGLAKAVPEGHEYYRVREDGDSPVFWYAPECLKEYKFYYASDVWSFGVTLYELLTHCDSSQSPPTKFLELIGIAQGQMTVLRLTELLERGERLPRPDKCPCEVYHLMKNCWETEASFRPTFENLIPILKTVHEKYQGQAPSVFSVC

[7] = molecular target: T4, Tyrosine-protein kinase JAK2 (Homo sapiens, UniProt O60674); test: Inhibition of JAK2 (unknown origin) using 35 uM of ATP and Tyr6 peptide by Z'-LYTE kinase assay
T4 sequence (O60674 whole entry): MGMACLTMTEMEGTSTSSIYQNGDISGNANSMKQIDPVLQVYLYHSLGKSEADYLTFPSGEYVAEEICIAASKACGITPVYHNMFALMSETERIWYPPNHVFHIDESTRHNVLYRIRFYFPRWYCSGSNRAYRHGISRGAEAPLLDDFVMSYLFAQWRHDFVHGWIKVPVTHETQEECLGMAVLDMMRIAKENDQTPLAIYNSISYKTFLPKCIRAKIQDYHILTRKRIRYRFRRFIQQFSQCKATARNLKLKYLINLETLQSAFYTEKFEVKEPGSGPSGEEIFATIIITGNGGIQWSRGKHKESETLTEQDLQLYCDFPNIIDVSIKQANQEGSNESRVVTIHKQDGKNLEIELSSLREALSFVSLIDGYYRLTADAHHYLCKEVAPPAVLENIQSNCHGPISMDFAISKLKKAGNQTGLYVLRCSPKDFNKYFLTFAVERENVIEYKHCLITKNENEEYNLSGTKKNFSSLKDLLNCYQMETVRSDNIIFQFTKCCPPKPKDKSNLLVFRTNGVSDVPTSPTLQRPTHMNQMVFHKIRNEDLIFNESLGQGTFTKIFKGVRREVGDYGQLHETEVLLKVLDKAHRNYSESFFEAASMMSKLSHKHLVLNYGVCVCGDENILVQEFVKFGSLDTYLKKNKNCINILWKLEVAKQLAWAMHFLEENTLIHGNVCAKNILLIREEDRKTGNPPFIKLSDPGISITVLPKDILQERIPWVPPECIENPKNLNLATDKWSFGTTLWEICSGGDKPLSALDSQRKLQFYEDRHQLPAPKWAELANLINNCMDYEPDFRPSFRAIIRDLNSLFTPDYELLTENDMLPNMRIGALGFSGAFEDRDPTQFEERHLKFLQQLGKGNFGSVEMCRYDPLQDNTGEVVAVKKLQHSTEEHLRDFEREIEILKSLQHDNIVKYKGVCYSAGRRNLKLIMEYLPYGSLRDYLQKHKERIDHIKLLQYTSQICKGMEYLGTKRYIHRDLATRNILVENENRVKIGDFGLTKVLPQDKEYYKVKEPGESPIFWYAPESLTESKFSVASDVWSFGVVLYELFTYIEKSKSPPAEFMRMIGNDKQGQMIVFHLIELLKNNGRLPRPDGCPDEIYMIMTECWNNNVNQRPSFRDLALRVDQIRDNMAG

[8] = molecular target: T4, Tyrosine-protein kinase JAK2; test: Inhibition of JAK2 (unknown origin)
[9] = molecular target: T1, Tyrosine-protein kinase JAK3; test: Inhibition of JAK3 (unknown origin) using 1 mM of ATP and Tyr6 peptide by Z'-LYTE kinase assay
[10] = Plasma clearance in Sprague-Dawley rat at 5 mg/kg, iv; assay type: ADME, organism-based
How it was run: (§2)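 Rats dosed intravenously. Steady-state volume of distribution, systemic plasma clearance and plasma half-life derived from plasma concentration data.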

[11] = Volume of distribution at steady state in Sprague-Dawley rat at 5 mg/kg, iv; assay type: ADME, organism-based; conditions: in vivo, read-out: Vdss; how it was run: as §2
[12] = molecular target: T4, Tyrosine-protein kinase JAK2; test: Inhibition of JAK2 (unknown origin) using 1 mM of ATP and Tyr6 peptide by Z'-LYTE kinase assay
[13] = molecular target: T3, Non-receptor tyrosine-protein kinase TYK2; test: Inhibition of Tyk2 (unknown origin) using 1 mM of ATP and Tyr3 peptide by Z'-LYTE kinase assay
[14] = molecular target: T4, Tyrosine-protein kinase JAK2; test: Inhibition of JAK2 in human A431 cells assessed as erythropoietin-induced STAT5 phosphorylation at 0.001 to 10 uM after 2 hrs by ELISA; assay type: cell-based; conditions: A-431
[15] = molecular target: T2, Tyrosine-protein kinase JAK1; test: Inhibition of JAK1 (unknown origin) using 1 mM of ATP and Tyr6 peptide by Z'-LYTE kinase assay
[16] = Half life in Sprague-Dawley rat at 5 mg/kg, iv; assay type: ADME, organism-based; conditions: in vivo; how it was run: as §2
[17] = Permeability of the compound by PAMPA; assay type: physicochemical; conditions: read-out: permeability
[18] = molecular target: T2, Tyrosine-protein kinase JAK1; conditions: A-431, 0.001 to 10 uM
[19] = Oral bioavailability in Sprague-Dawley rat at 10 mg/kg; assay type: ADME, organism-based; conditions: in vivo

Row | SMILES | Ratio IC50 [2] | Ratio IC50 [3] | pIC50 [4] | pIC50 [5] | pIC50 [6] | pIC50 [7] | further results
1 | CC[C@@H]1CN(C(=O)NCC(F)(F)F)C[C@@H]1c1cnc2cnc3[nH]ccc3n12 |  |  |  |  |  |  | Ratio IC50 [1]: 74
2 | CC(C)c1ccc(-c2nc3cc(C(N)=O)ccc3n2CCN)cc1 | 0.6 | 2 | 5.72 | 5.51 | 5.57 | 5.23 | 
3 | NCCn1c(-c2ccncc2)nc2cc(C(N)=O)ccc21 | 0.3 | 0.4 | 4.98 | 4.49 | 5.24 | 4.87 | 
4 | CC[C@@](C)(Nc1ccnc(-c2c[nH]c3ncccc23)n1)C(=O)NCC(F)(F)F [DECERNOTINIB] |  |  |  |  |  |  | pIC50 [8]: 7.89
5 | NCCn1c(C2CCNCC2)nc2cc(C(N)=O)ccc21 | 25 | 63 | 5.90 | 7.30 | 5.43 | 5.50 | pIC50 [9]: 3.63; clearance [10]: 6.67 mL/min/kg; Vd [11]: 0.5 L/kg; pIC50 [12]: 3.36; pIC50 [13]: 3.12; inhibition [14]: inactive; pIC50 [15]: 5.24; half-life [16]: 9.1 h; Papp [17]: 0.1 ×10⁻⁶ cm/s; inhibition [18]: inactive; bioavailability [19]: 0.7%
6 | NCCCc1nc2cc(C(N)=O)ccc2n1CCN | 0.5 | 0.7 | 5.96 | 5.66 | 5.60 | 5.80 | 
7 | N#Cc1ccc(-c2nc3cc(C(N)=O)ccc3n2CCN)cc1 | 0.7 | 0.9 | 5.72 | 5.54 | 5.60 | 5.59 | 
8 | NCCc1nc2cc(C(N)=O)ccc2n1CCN | 15 | 29 | 5.82 | 7.00 | 5.51 | 5.54 | 
9 | NCCCn1c(CCN)nc2cc(C(N)=O)ccc21 | 0.2 | 0.4 | 5.82 | 5.21 | 5.19 | 5.66 | 
10 | NCCn1c(-c2ccc(O)cc2O)nc2cc(C(N)=O)ccc21 | 0.9 | 0.8 | 5.54 | 5.51 | 5.43 | 5.60 | 
11 | NCCn1c(-c2ccc(O)cc2)nc2cc(C(N)=O)ccc21 | 20 | 11 | 5.62 | 7.00 | 5.49 | 5.89 | 
12 | Cc1ccc(-c2nc3cc(C(N)=O)ccc3n2CCN)cc1 | 0.6 | 0.7 | 5.64 | 5.43 | 5.46 | 5.59 | 
13 | NCCCn1c(-c2ccccc2)nc2cc(C(N)=O)ccc21 | 0.2 | 2 | 5.74 | 4.95 | 5.57 | 4.69 | 
14 | NCCn1c(-c2ccccc2)nc2cc(C(N)=O)ccc21 | 1 | 0.2 | 4.85 | 4.94 | 5.38 | 5.55 | 
15 | NCCn1c(-c2ccc(C(F)(F)F)cc2)nc2cc(C(N)=O)ccc21 | 0.2 | 0.5 | 5.68 | 5.03 | 5.49 | 5.32 | 
16 | NCCn1c(-c2cccnc2N)nc2cc(C(N)=O)ccc21 | 0.2 | 0.6 | 5.72 | 5.09 | 5.37 | 5.33 | 
17 | NCCn1c(-c2cncnc2)nc2cc(C(N)=O)ccc21 | 0.7 | 0.5 | 5.60 | 5.47 | 5.55 | 5.80 | 
18 | NCCn1c(C2CCCCC2)nc2cc(C(N)=O)ccc21 | 0.6 | 1 | 5.60 | 5.37 | 5.48 | 5.39 | 
